In ChEMBL document CHEMBL3822354, “Synthesis and evaluation of 2-pyridinylpyrimidines as inhibitors of HIV-1 structural protein assembly” (Bioorg Med Chem Lett, 2016):
In brackets after ≈: the same amount, converted by molar mass.

What was measured:
[1] = molecular target: Structural capsid protein (Human immunodeficiency virus 1, UniProt Q76129); test: Inhibition of CAI-biotin peptide binding to GST-tagged HIV1 capsid C-terminal domain by alphascreen assay
Procedure, shortened: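 Competitive AlphaScreen assay: test compound competes with CAI-biotin peptide for binding to GST-CA. IC50 is the compound concentration that lowers the AlphaScreen signal by 50%.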

[2] = Solubility of compound in PBS by UV spectral analysis; format: physicochemical
[3] = Cytotoxicity against human MT4 cells after 72 hrs by XTT assay; format: cell-based
Procedure, shortened: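 The XTT read-out was run in parallel with the MT-4 infectivity assay, with two-fold serial compound dilutions on MT-4 cells.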

[4] = system: Human immunodeficiency virus 1; test: Antiviral activity against HIV1 NL4-3 infected in human MT4 cells assessed as inhibition of viral replication after 3 days by luciferase reporter gene assay; format: functional, organism-based; conditions: Human immunodeficiency virus 1, NL4-3, MT4, 72 h
Procedure, shortened: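 Two-fold serial dilutions of compound were added to MT-4 cells infected with HIV-1 NL4-3 carrying a Renilla luciferase reporter. Replication was read as luciferase activity after 3 days. EC50 is the concentration inhibiting replication by 50%.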

Structural capsid protein, sequence (Q76129 whole entry, the tested form may be a part): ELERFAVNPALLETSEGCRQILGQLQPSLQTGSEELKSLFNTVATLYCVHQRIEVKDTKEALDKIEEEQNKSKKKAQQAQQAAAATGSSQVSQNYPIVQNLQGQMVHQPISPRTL

Row | Structure (SMILES) | IC50 [1] | solubility [2] | CC50 at 72 h [3] | EC50 [4]
1 | Cc1cc(Nc2ccc(C(=O)NCCF)c(F)c2)nc(-c2ccncc2)n1 | > 100 µM | 9 µM (≈ 3.32 µg/mL) | – | –
2 | Cc1cc(Nc2ccc(C(=O)NCCF)cc2)nc(-c2cccnc2)n1 | 8 µM | 99 µM (≈ 34.8 µg/mL) | 44 µM | 25 µM
3 | CC(=O)c1ccc(Nc2ccnc(-c3ccncc3)n2)cc1 | > 100 µM | 37 µM (≈ 10.7 µg/mL) | – | –
4 | Cc1cc(Nc2ccc(C(=O)N3CCN(c4ccc(F)cc4)CC3)cc2)nc(-c2cccnc2)n1 | 20 µM | 42 µM (≈ 19.7 µg/mL) | – | –
5 | CC(=O)c1ccc(Nc2cc(C)nc(-c3cccnc3)n2)cc1 | 12 µM | 94 µM (≈ 28.6 µg/mL) | 77 µM | 50 µM
6 | CCOC(=O)c1cccc(Nc2ccnc(-c3ccncc3)n2)c1 | > 100 µM | 46 µM (≈ 14.7 µg/mL) | – | –
7 | CCOC(=O)c1ccccc1Nc1ccnc(-c2cccnc2)n1 | > 100 µM | 94 µM (≈ 30.1 µg/mL) | – | –
8 | Cc1cc(Nc2cc(F)c(F)c(F)c2)nc(-c2cccnc2)n1 | 22 µM | 73 µM (≈ 23.1 µg/mL) | – | –
9 | CCOC(=O)c1cccc(Nc2ccnc(-c3cccnc3)n2)c1 | 21 µM | 92 µM (≈ 29.5 µg/mL) | – | –
10 | Fc1ccc(Nc2ccnc(-c3ccncc3)n2)cc1F | 81 µM | 42 µM (≈ 11.9 µg/mL) | – | –
11 | Cc1cc(Nc2ccc(C(=O)NCCF)cc2)nc(-c2ccncc2)n1 | > 100 µM | 40 µM (≈ 14.1 µg/mL) | – | –
12 | O=C(NCCF)c1ccc(Nc2ccnc(-c3cccnc3)n2)c(F)c1 | 73 µM | 96 µM (≈ 34.1 µg/mL) | – | –
13 | CC(=O)c1ccc(Nc2ccnc(-c3cccnc3)n2)cc1 | 53 µM | 98 µM (≈ 28.5 µg/mL) | – | –
14 | CCOC(=O)c1ccc(Nc2cc(C)nc(-c3ccncc3)n2)cc1 | 36 µM | 4 µM (≈ 1.34 µg/mL) | – | –
15 | O=C(NCCF)c1ccc(Nc2ccnc(-c3cccnc3)n2)cc1F | 43 µM | 84 µM (≈ 29.8 µg/mL) | – | –
16 | Cc1cc(Nc2cc(C(=O)NCCF)ccc2F)nc(-c2cccnc2)n1 | 52 µM | 98 µM (≈ 36.2 µg/mL) | – | –
17 | CC(=O)c1cccc(Nc2cc(C)nc(-c3cccnc3)n2)c1 | 10 µM | 95 µM (≈ 28.9 µg/mL) | 64 µM | 23 µM
18 | Cc1cc(Nc2ccc(C(=O)NCCF)c(F)c2)nc(-c2cccnc2)n1 | 3 µM | 98 µM (≈ 36.2 µg/mL) | 35 µM | 20 µM

Row | Structure (SMILES) | IC50 [1] | solubility [2] | CC50 at 72 h [3] | EC50 [4]
19 | CCOC(=O)c1ccc(Nc2ccnc(-c3ccncc3)n2)cc1 | 28 µM | 52 µM (≈ 16.7 µg/mL) | – | –
20 | O=C(NCCF)c1ccc(Nc2ccnc(-c3ccncc3)n2)cc1 | > 100 µM | 97 µM (≈ 32.7 µg/mL) | – | –
21 | O=C(NCCF)c1cc(Nc2ccnc(-c3cccnc3)n2)ccc1F | 68 µM | 97 µM (≈ 34.5 µg/mL) | – | –
22 | CC(=O)c1cc(Nc2cc(C)nc(-c3ccncc3)n2)ccc1F | 83 µM | 23 µM (≈ 7.41 µg/mL) | – | –
23 | Cc1cc(Nc2ccc(C(=O)N3CCN(C(=O)C4CCCO4)CC3)cc2)nc(-c2cccnc2)n1 (configuration not stated) | 54 µM | 99 µM (≈ 46.8 µg/mL) | – | –
24 | CC(=O)c1cccc(Nc2ccnc(-c3cccnc3)n2)c1 | 39 µM | 97 µM (≈ 28.2 µg/mL) | – | –
25 | CCOC(=O)c1ccc(Nc2cc(C)nc(-c3cccnc3)n2)cc1 | 21 µM | 71 µM (≈ 23.7 µg/mL) | – | –
26 | CCOC(=O)c1ccc(Nc2ccnc(-c3cccnc3)n2)c(F)c1 | 30 µM | 53 µM (≈ 17.9 µg/mL) | – | –
27 | O=C(NCCF)c1ccc(Nc2ccnc(-c3cccnc3)n2)cc1 | 34 µM | 99 µM (≈ 33.4 µg/mL) | – | –
28 | Cc1cc(Nc2ccc(C(=O)NCCF)cc2F)nc(-c2cccnc2)n1 | 15 µM | 50 µM (≈ 18.5 µg/mL) | > 100 µM | > 100 µM
29 | CC(=O)c1ccc(F)c(Nc2cc(C)nc(-c3cccnc3)n2)c1 | > 100 µM | 58 µM (≈ 18.7 µg/mL) | – | –
30 | CC(=O)c1ccc(Nc2cc(C)nc(-c3ccncc3)n2)cc1 | 54 µM | 6 µM (≈ 1.83 µg/mL) | – | –
31 | CCOC(=O)c1ccc(Nc2ccnc(-c3cccnc3)n2)cc1 | 19 µM | 61 µM (≈ 19.5 µg/mL) | – | –
32 | CC(=O)c1cc(Nc2cc(C)nc(-c3cccnc3)n2)ccc1F | 9 µM | 40 µM (≈ 12.9 µg/mL) | > 100 µM | > 100 µM
33 | CC(=O)c1ccc(Nc2cc(C)nc(-c3cccnc3)n2)cc1F | 25 µM | 32 µM (≈ 10.3 µg/mL) | – | –
34 | CC(=O)c1cccc(Nc2cc(C)nc(-c3ccncc3)n2)c1 | > 100 µM | 29 µM (≈ 8.83 µg/mL) | – | –
35 | Fc1ccc(Nc2ccnc(-c3cccnc3)n2)cc1F | 38 µM | 67 µM (≈ 19 µg/mL) | – | –
